Source: ChEMBL document CHEMBL3217724, “Synthesis and evaluation of a series of benzothiophene acrylonitrile analogs as anticancer agents” (Medchemcomm, 2013)
The source made the active and inactive calls. The calls are words filed in the database; no cut-off is given here.

Columns and labels:
MCF7 = assay: Growth inhibition of human MCF7 cells; assay type: functional
How it was run: (§1)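 NCI 60-human-cancer-cell-line panel, five-dose screen after a preliminary screen. GI50 is the molar concentration giving 50% growth inhibition.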

TK-10 = assay: Growth inhibition of human TK10 cells; assay type: functional
How it was run: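 NCI 60-cell-line panel, five-dose screen; GI50 is the molar concentration giving 50% growth inhibition.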

[1] = Growth inhibition of human Hs578T cells; assay type: functional; details: Hs-578T; how it was run: as §1
LLC-PK1 = assay: Growth inhibition of pig LLC-PK1 cells expressing MDR1 by Alamar Blue assay; assay type: functional; details: Sus scrofa
How it was run: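 Porcine epithelial L-MDR1 (P-gp expressing) cells and their non-expressing parent line were exposed to compound for 72 h. Viability was read with AlamarBlue dye and GI50 derived. P-gp expression was verified by Western blot with β-actin as loading control. The resistance ratio compares GI50 in MDR1 versus parent cells.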

[2] = Growth inhibition of P-gp expressing human NCI-ADR-RES cells by Alamar Blue assay; assay type: functional
How it was run: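 72-h cytotoxicity in 96-well plates with AlamarBlue viability dye, giving GI50. Line 1 uses docetaxel-resistant PC3 prostate cells (PC3-DR), and line 2 uses NCI/ADR-Res ovarian cells. P-gp expression in both was confirmed by Western blot, with β-actin as the loading control.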

NCI-H226 = assay: Growth inhibition of human NCI-H226 cells; assay type: functional; how it was run: as §1
RPMI-8226 = assay: Growth inhibition of human RPMI8226 cells; assay type: functional; how it was run: as §1
SF-268 = assay: Growth inhibition of human SF268 cells; assay type: functional; how it was run: as §1
CAKI-1 = assay: Growth inhibition of human Caki1 cells; assay type: functional; how it was run: as §1
[3] = Growth inhibition of human HCC2998 cells; assay type: functional; details: HCC 2998; how it was run: as §1
[4] = Growth inhibition of human OVCAR8 cells; assay type: functional; details: OVCAR-8; how it was run: as §1
MDA-MB-231 = assay: Growth inhibition of human MDA-MB-231 cells; assay type: functional; how it was run: as §1
[5] = Growth inhibition of human NCI-ADR-RES cells; assay type: functional; how it was run: as §1
PC-3 [6] = assay: Induction of beta tubulin de-stabilization in human PC3 cells at 1 to 100 nM after 24 hrs by DAPI-staining based immunofluorescence assay; assay type: cell-based
How it was run: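 PC3 cells were treated 24 h at 1, 10 and 100 nM, then immunostained for beta-tubulin with DAPI nuclear counterstain. Docetaxel (stabilizer) and vinblastine (destabilizer) at 10 nM served as references.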

[7] = Growth inhibition of pig LLC-PK1 cells by Alamar Blue assay; assay type: cell-based, Sus scrofa
How it was run: (§2)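 Cell viability was read with AlamarBlue dye in 96-well format and GI50 values derived, to assess P-gp effects. Cells were P-gp-expressing NCI/ADR-Res ovarian cancer cells and L-MDR1 porcine epithelial cells, each with its non-expressing parent line. P-gp expression was confirmed by Western blot with β-actin as loading control. Resistance is the GI50 in the P-gp line over the GI50 in the parent line.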

DU-145 = assay: Growth inhibition of human DU145 cells; assay type: functional; how it was run: as §1
786-0 = assay: Growth inhibition of human 786-0 cells; assay type: functional; how it was run: as §1
MDA-MB-435 = assay: Growth inhibition of human MDA-MB-435 cells; assay type: functional; how it was run: as §1
SK-MEL-28 = assay: Growth inhibition of human SK-MEL-28 cells; assay type: functional; how it was run: as §1
Tubulin (Homo sapiens) = Tubulin (Homo sapiens) (UniProt P68371+Q9H4B7+P0DPH7+P68366+Q13509+Q71U36+P04350+Q3ZCM7+P07437+P68363+Q9BQE3+Q6PEY2+Q13885+Q9BVA1+Q9BUF5); assay: Inhibition of tubulin polymerization (unknown origin) after 1 hr; assay type: protein-complex assay
How it was run: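 Purified tubulin was allowed to polymerize for 1 h with increasing concentrations of compound. Docetaxel and vinblastine were the stabilizing and destabilizing references.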

[8] = Growth inhibition of human OVCAR5 cells; assay type: functional; details: OVCAR-5; how it was run: as §1
PC-3 [9] = assay: Growth inhibition of human PC3 cells after 72 hrs by Alamar Blue assay; assay type: functional; details: PC-3, 72 h
How it was run: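 PC3 prostate cancer cells and docetaxel-resistant PC3-DR cells were exposed to drug for 72 hours in 96-well format. Viability was read with AlamarBlue dye and GI50 derived. Resistance is the GI50 in PC3-DR over the GI50 in parental PC3.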

A498 = assay: Growth inhibition of human A498 cells; assay type: functional; how it was run: as §1
[10] = Growth inhibition of human SF539 cells; assay type: functional; details: SF-539; how it was run: as §1
ACHN = assay: Growth inhibition of human ACHN cells; assay type: functional; how it was run: as §1
[11] = Growth inhibition of human BT549 cells; assay type: functional; details: BT-549; how it was run: as §1
SK-MEL-5 = assay: Growth inhibition of human SK-MEL-5 cells; assay type: functional; how it was run: as §1
[12] = target: Tubulin beta (Homo sapiens) (UniProt P68371+Q9H4B7+Q13509+P04350+Q3ZCM7+P07437+Q13885+Q9BVA1+Q9BUF5+A6NNZ2); assay: Inhibition of tubulin beta in human PC3 cells assessed as chromosomal overduplication at 100 nM after 24 hrs by DAPI-staining based immunofluorescence assay; assay type: cell-based; details: PC-3
How it was run: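 PC3 cells were treated 24 h at 100 nM, with docetaxel 100 nM for comparison. Tubulin immunofluorescence with DAPI nuclear counterstain was used to score chromosome overduplication and multiple spindle poles.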

[13] = Growth inhibition of human OVCAR8 cells by Alamar Blue assay; assay type: functional; details: OVCAR-8; how it was run: as §2
HL-60(TB) = assay: Growth inhibition of human HL-60(TB) cells; assay type: functional; how it was run: as §1
[14] = Growth inhibition of human OVCAR4 cells; assay type: functional; details: OVCAR-4; how it was run: as §1
Malme-3M = assay: Growth inhibition of human MALME-3M cells; assay type: functional; how it was run: as §1
[15] = Growth inhibition of human LOXIMVI cells; assay type: functional; details: LOX IMVI; how it was run: as §1
PC-3 [16] = assay: Growth inhibition of human PC3 cells; assay type: functional; how it was run: as §1

COc1cc(/C(C#N)=C/c2cc3ccccc3s2)cc(OC)c1OC
GI50 (MCF7): 40.2 nM
GI50 (TK-10): 36.3 nM
GI50 [1]: 42.7 nM
GI50 (LLC-PK1): 11.7 nM
GI50 [2]: 3.2 nM
GI50 (NCI-H226): > 100 nM
GI50 (RPMI-8226): 28.6 nM
GI50 (SF-268): 46.7 nM
GI50 (CAKI-1): 51.4 nM
GI50 [3]: 16.3 nM
GI50 [4]: 23.5 nM
GI50 (MDA-MB-231): 33 nM
GI50 [5]: 27.5 nM
Activity (PC-3 [6]): Active
GI50 [7]: 9.7 nM
GI50 (DU-145): 21.1 nM
GI50 (786-0): 12.2 nM
GI50 (MDA-MB-435): 23.5 nM
GI50 (SK-MEL-28): > 100 nM
inhibition (Tubulin (Homo sapiens)): Dose-dependent effect
GI50 [8]: 61.5 nM
GI50 (PC-3 [9]): 8.6 nM
GI50 (A498): 28.8 nM
GI50 [10]: 24.8 nM
GI50 (ACHN): 73.2 nM
GI50 [11]: 36.6 nM
GI50 (SK-MEL-5): 34.4 nM
inhibition [12]: Active
GI50 [13]: 5.2 nM
GI50 (HL-60(TB)): 24.4 nM
GI50 [14]: > 100 nM
GI50 (Malme-3M): 23.3 nM
GI50 [15]: 48.7 nM
GI50 (PC-3 [16]): 45 nM
